# Experimental data from different studies.
# Each line is one published result; the experiments were not run side by side.
# Target: Calcium/calmodulin-dependent protein kinase type 1G (CAMK1G, Homo sapiens, UniProt Q96NX5)
SMILES,assay,conditions,remaining binding [%]
C[C@@H]1CCN(c2nccc(-c3cnn4ncccc34)n2)C1,binding,1 µM,91
c1cncc(-c2cccc(Nc3nccc(NC4CCCCC4)n3)c2)c1,"binding, competition with immobilised ligand",10 µM,81
COc1cnc(Nc2cccc(S(N)(=O)=O)c2)nc1N1CCN(c2ccccc2)C(=O)C1,"binding, competition with immobilised ligand",1 µM,100
O=C(c1ccc(Nc2ncc(Cl)c(-c3cc4ccccc4s3)n2)cc1)N1CCC(N2CCCC2)CC1,"binding, competition with immobilised ligand",1 µM,82
COc1cc(-c2cn(C3CCc4ccccc4N(CC(F)(F)F)C3=O)nn2)ccc1-n1ccc(C)n1 (stereo not shown),"cell-free assay, competition with immobilised ligand",1 µM,100
CNC(=O)[C@@H]1CC[C@@H](n2c(-c3ccc4cnccc4c3)nc3ccc(C(=O)NCc4cccc(C(N)=O)c4)cc32)C1,"binding, competition with immobilised ligand",1 µM,98
N[C@H]1CCN(c2nccc(-c3cnn4ncccc34)n2)C1,"binding, competition with immobilised ligand",1 µM,93
CNCc1ccccc1-c1csc([C@H](C)Nc2nc(C)nc3cc(OC)c(OC)cc23)c1,"cell-free assay, competition with immobilised ligand",1 µM,96
O=C(NCC1CCOCC1)c1n[nH]cc1NC(=O)c1c(F)cccc1F,"binding, competition with immobilised ligand",1 µM,96
O=C(c1ccc(Nc2nccc(-c3cc4ccccc4s3)n2)cc1)N1CCC(N2CCCC2)CC1,"binding, competition with immobilised ligand",1 µM,72
c1cnn2ncc(-c3ccnc(N4CCC45COC5)n3)c2c1,binding,1 µM,100
COc1cc(-c2cn(C3CCc4c(F)cccc4N(CC(F)(F)F)C3=O)nn2)ccc1-n1cnc(C)c1 (stereo not shown),"cell-free assay, competition with immobilised ligand",1 µM,100
O=C(c1ccc(Nc2ncc(Cl)c(-c3ccc(Cl)s3)n2)cc1)N1CCC(N2CCCC2)CC1,"binding, competition with immobilised ligand",1 µM,80
O=C(NC[C@@H]1[C@H]2CN(C(=O)OCc3cc(C(F)(F)F)cc(C(F)(F)F)c3)C[C@@H]12)c1ccc2[nH]nnc2c1,"cell-free assay, competition with immobilised ligand",1 µM,100
COc1ccnn2ncc(-c3ccnc(N(C)C)n3)c12,binding,1 µM,100
C=CC(=O)N1CCC(C(=O)NCC(=O)N2CCN(c3nc(-c4cnc(N)nc4C(F)F)nc(N4CCOCC4)n3)CC2)CC1,"binding, competition with immobilised ligand",1 µM,100
Cn1nc(C(=O)NCc2ccc(C(=O)O)cc2)cc1-c1ccc2[nH]ccc2c1,"cell-free assay, competition with immobilised ligand",0.1 µM,89
CCN1CCN(Cc2ccc(C(=O)Nc3ccc(C)c(Oc4ccc5c(c4)CC(=O)N5)c3)cc2C(F)(F)F)CC1,"binding, competition with immobilised ligand",1 µM,94
COCCOc1nc(-c2ccc(Cl)nc2)nc2c1CN(C(=O)c1ncn3ccccc13)CC2,"cell-free assay, competition with immobilised ligand",0.1 µM,100
CN(CCCC(F)(F)F)c1nccc(-c2cnn3ncccc23)n1,binding,1 µM,100
COc1ccc2cc(OCC3(C(=O)O)CN(C(=O)c4ccc(F)cc4)C3)ccc2c1,"cell-free assay, competition with immobilised ligand",1 µM,100
CN(C)c1ncc(F)c(-c2cnn3ncccc23)n1,"binding, competition with immobilised ligand",1 µM,96
